One block for each molecule: values may come before it. Activity calls are given as the source filed them. The rule behind the calls is not given here.
Experiments:
3T3-L1 [1] = assay: Cytotoxicity against mouse 3T3L1 cells assessed as reduction in cell viability at 40 uM after 48 hrs by MTT assay; type: cell-based; conditions: 3t3-l1, 48 h
In short: (§1)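 3T3-L1 preadipocytes incubated 48 h with 5, 10, 20 or 40 μM compound; viability read by MTT assay against 0.1% DMSO-treated control cells. Mean ± SD of three independent experiments.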

3T3-L1 [2] = assay: Cytotoxicity against mouse 3T3L1 cells assessed as effect on cell viability at 10 uM after 48 hrs by MTT assay; type: cell-based; conditions: 3t3-l1, 48 h; in short: as §1
3T3-L1 [3] = assay: Reduction in lipid accumulation in mouse 3T3L1 cells at 10 uM by Oil Red O staining-based absorbance method relative to control; type: functional
In short: (§2)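 3T3-L1 preadipocytes differentiated to mature adipocytes, then treated with compound (screen at 10 μM; concentration series 10, 20, 40, 80 μM). Lipid stained with Oil Red O, dye extracted and absorbance read at 492 nm; microscopic images also taken. Compared with vehicle; mean ± SD of two independent experiments.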

[4] = biological target: T1, Bile acid receptor (Homo sapiens) (UniProt Q96RI1); assay: Transactivation of FXR (unknown origin) at 10 uM by cell-based dual luciferase reporter gene assay
T1 sequence (whole entry): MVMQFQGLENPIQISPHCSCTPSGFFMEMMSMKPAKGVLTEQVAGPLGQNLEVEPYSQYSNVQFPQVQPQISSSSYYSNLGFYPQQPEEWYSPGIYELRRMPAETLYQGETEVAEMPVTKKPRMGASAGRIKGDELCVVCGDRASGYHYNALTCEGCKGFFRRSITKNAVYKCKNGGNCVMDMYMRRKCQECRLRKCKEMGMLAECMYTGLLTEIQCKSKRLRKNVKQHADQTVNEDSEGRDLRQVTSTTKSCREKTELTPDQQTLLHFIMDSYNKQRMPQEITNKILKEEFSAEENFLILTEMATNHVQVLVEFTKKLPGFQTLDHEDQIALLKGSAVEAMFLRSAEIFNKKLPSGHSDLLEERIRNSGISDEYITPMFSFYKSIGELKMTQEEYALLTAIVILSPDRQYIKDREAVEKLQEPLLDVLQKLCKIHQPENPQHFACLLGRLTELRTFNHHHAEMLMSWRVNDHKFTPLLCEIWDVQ
In short: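 Cell-based FXR transactivation measured with a dual-luciferase reporter system; cells exposed to 10 μM compound. Mean ± SEM, n = 3.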

[5] = biological target: T1, Bile acid receptor (Homo sapiens); assay: Agonist activity against FXR in human HepG2 cells assessed as down regulation of SREBP-1c mRNA expression at 10 uM by RT-PCR analysis; type: cell-based
In short: (§3)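 HepG2 cells exposed to test agent at 10 μM; mRNA of FXR and FXR-regulated genes SHP, BSEP and SREBP-1c quantified by real-time PCR relative to vehicle. Mean ± SEM, n = 3.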

[6] = biological target: T1, Bile acid receptor (Homo sapiens); assay: Agonist activity against FXR in human HepG2 cells assessed as up-regulation of SHP mRNA expression at 10 uM by RT-PCR analysis; type: cell-based; in short: as §3
3T3-L1 [7] = assay: Reduction in lipid accumulation in mouse 3T3L1 cells at 80 uM by Oil Red O staining-based absorbance method relative to control; type: functional; design: scale not given: the % may be the effect or the level left; in short: as §2
HepG2 [8] = assay: Induction of cell proliferation in human HepG2 cells at <20 uM; type: functional, cell-based
HepG2 [9] = assay: Up-regulation of FXR mRNA expression in human HepG2 cells at 10 uM by RT-PCR analysis; type: functional, cell-based; in short: as §3
[10] = biological target: T1, Bile acid receptor (Homo sapiens); assay: Agonist activity against FXR in human HepG2 cells assessed as up-regulation of BSEP mRNA expression at 10 uM by RT-PCR analysis; type: cell-based; in short: as §3
3T3-L1 [11] = assay: Reduction in lipid accumulation in mouse 3T3L1 cells at 10 to 80 uM by Oil Red O staining-based microscopic analysis; type: functional, cell-based; in short: as §2
[12] = Hepatotoxicity in human HepG2 cells assessed as reduction in cell viability at 80 uM; type: toxicity, cell-based; conditions: hepg2, 80 µM
3T3-L1 [13] = assay: Reduction in lipid accumulation in mouse 3T3L1 cells by Oil Red O staining-based absorbance method; type: functional, cell-based; in short: as §2
3T3-L1 [14] = assay: Increase in cell viability of mouse 3T3L1 cells at 5 uM after 48 hrs by MTT assay; type: functional, cell-based; in short: as §1

SMILES: CC(C)c1onc(-c2c(Cl)cccc2Cl)c1COc1ccc2c(=O)c(-c3ccc(O)cc3)coc2c1
Activity (3T3-L1 [1]): Toxic
Activity (3T3-L1 [2]): Non-Toxic
Activity (3T3-L1 [3]): Active

SMILES: CC(C)c1onc(-c2c(Cl)cccc2Cl)c1COc1ccc2c(=O)c(-c3ccc(OCC(=O)O)cc3)coc2c1
Activity (3T3-L1 [1]): Non-Toxic
Activity (3T3-L1 [2]): Non-Toxic
Activity (3T3-L1 [3]): Active

SMILES: CC(C)c1onc(-c2c(Cl)cccc2Cl)c1COc1ccc2c(=O)c(-c3ccc(C(=O)O)cc3)coc2c1
Activity (3T3-L1 [1]): Non-Toxic
Activity (3T3-L1 [2]): Non-Toxic
Activity (3T3-L1 [3]): Active

Activity [4]: Active
SMILES: CC(C)c1onc(-c2c(Cl)cccc2Cl)c1COc1ccc(/C=C/c2cccc(C(=O)O)c2)c(Cl)c1
Activity (3T3-L1 [2]): Non-Toxic
Activity (3T3-L1 [3]): Active

SMILES: CCNC(=O)c1ccc(-c2coc3cc(OCc4c(-c5c(Cl)cccc5Cl)noc4C(C)C)ccc3c2=O)cc1
Activity (3T3-L1 [1]): Non-Toxic
Activity (3T3-L1 [2]): Non-Toxic
Activity (3T3-L1 [3]): Active

SMILES: COc1ccc(-c2coc3cc(OCc4c(-c5c(Cl)cccc5Cl)noc4C(C)C)ccc3c2=O)cc1
Activity (3T3-L1 [1]): Non-Toxic
Activity (3T3-L1 [2]): Non-Toxic
Activity (3T3-L1 [3]): Active

SMILES: CCOC(=O)COc1ccc(-c2coc3cc(OCc4c(-c5c(Cl)cccc5Cl)noc4C(C)C)ccc3c2=O)cc1
Activity (3T3-L1 [1]): Non-Toxic
Activity (3T3-L1 [2]): Non-Toxic
Activity (3T3-L1 [3]): Active

SMILES: CC(C)c1onc(-c2c(Cl)cccc2Cl)c1COc1ccc2c(=O)c(-c3ccc(F)cc3)coc2c1
Activity (3T3-L1 [1]): Non-Toxic
Activity (3T3-L1 [2]): Non-Toxic

SMILES: CNC(=O)c1ccc(-c2coc3cc(OCc4c(-c5c(Cl)cccc5Cl)noc4C(C)C)ccc3c2=O)cc1
Activity (3T3-L1 [1]): Non-Toxic
Activity (3T3-L1 [2]): Non-Toxic
Activity (3T3-L1 [3]): Active

SMILES: CC(C)c1onc(-c2c(Cl)cccc2Cl)c1COc1ccc2c(=O)c(-c3ccc([N+](=O)[O-])cc3)coc2c1
Activity (3T3-L1 [1]): Non-Toxic
Activity (3T3-L1 [2]): Non-Toxic
Activity (3T3-L1 [3]): Active

Activity [5]: Active
Activity [6]: Active
Activity [4]: Active
SMILES: CC(C)c1onc(-c2c(Cl)cccc2Cl)c1COc1ccc2c(=O)c(-c3ccc(C(=O)N(C)C)cc3)coc2c1
Activity (3T3-L1 [1]): Non-Toxic
Activity (3T3-L1 [7]): >50%
Activity (HepG2 [8]): Active
Activity (HepG2 [9]): Active
Activity [10]: Active
Activity (3T3-L1 [11]): Active
Activity (3T3-L1 [2]): Non-Toxic
Activity (3T3-L1 [3]): Active
Activity [12]: Non-Toxic
Activity (3T3-L1 [13]): Dose-dependent effect

SMILES: CC(C)c1onc(-c2c(Cl)cccc2Cl)c1COc1ccc2c(=O)c(-c3ccc(C(=O)NC4CC4)cc3)coc2c1
Activity (3T3-L1 [1]): Non-Toxic
Activity (3T3-L1 [14]): Active
Activity (3T3-L1 [2]): Non-Toxic
Activity (3T3-L1 [3]): Active

SMILES: COC(=O)c1ccc(-c2coc3cc(OCc4c(-c5c(Cl)cccc5Cl)noc4C(C)C)ccc3c2=O)cc1
Activity (3T3-L1 [1]): Non-Toxic
Activity (3T3-L1 [2]): Non-Toxic
Activity (3T3-L1 [3]): Active

Source: ChEMBL document CHEMBL4257574, “Structure-guided design and synthesis of isoflavone analogs of GW4064 with potent lipid accumulation inhibitory activities” (Bioorg Med Chem Lett, 2018)
